# dFosB act – activators of delta FosB homodimer, primary screen, biochemical, fluorescence polarization, TAMRA-CDK5 oligo, single point | activation, % at 25 µM | purified delta FosB; percent of positive-control signal above neutral wells | 340,000 tested, 0.99% active;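 active means mean activation above about 17%, with every replicate also reaching it, limit read from the data, passing the limit was not always enough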
# CDK5 p35 inh – inhibitors of human CDK5/p35 kinase, primary screen, biochemical, single concentration; Recombinant CDK5/p35, ADP-Glo luminescence, 60 min; inhibition, % at 10 µM; 330,000 tested, 0.01% active;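 active means highest replicate inhibition of at least 50% and at least 75% of replicates reaching 50%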;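 further: plate controls were DMSO neutral control for no effect and GW8510 at 10 µM for full effect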
# SR-BI uptake up – activators of SR-BI mediated DiI-HDL uptake, primary screen, ldlA[mSR-BI] CHO cells, DiI fluorescence; 3 h; 100 = double the neutral-control signal; activation, % at 12.5 µM; 320,000 tested, 0.096% active;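 active means mean replicate activation of at least 60% and every replicate at or above 60%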;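 further: 0% = median plate neutral-control signal and 100% = twice that signal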
#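 Test system: SR-BI-overexpressing, LDLR-lacking CHO cells; Also added: labelled HDL, 10 µg/mL; Measured by: bottom-read cell fluorescence after medium removal, ex 550/em 595 nm; Timing: 3 h uptake period with compound, 37 °C; Buffer or medium: F12, 0.5% BSA, 25 mM HEPES; Doses: single compound concentration, delivered by pin transfer.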
# SR-BI DiI inh – inhibitors of SR-BI mediated HDL lipid uptake, primary screen, ldlA[mSR-BI] cells, fluorescence, single point. inhibition, % at 12.5 µM. 320,000 tested, 0.96% active. ldlA[mSR-BI] CHO cells, DiI-HDL uptake fluorescence, 3 h. Scavenger receptor class B member 1 (Mus musculus), Q61009. AID 488896, 2010;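 active means mean replicate inhibition of at least 70% and a set share of replicates each scoring 70 or more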;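 further: 0% = median of neutral control wells and 100% = median of positive control wells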
# * = called active by the depositor; i = inactive; / = no result given. In the library only some 2% were active in any assay of this set; here they are far more common.
SMILES,dFosB act,CDK5 p35 inh,SR-BI uptake up,SR-BI DiI inh
CN(C)c1cccc(Oc2nc3c(c(=O)n(C)c(=O)n3C)n2C)c1,-3.3,-1.8,-89.0,89.0*
CCCC(C)C(=O)Nc1nc(C)c(-c2csc(Nc3ccccc3OC)n2)s1 (stereo not drawn),-16.1,0.0,-84.4,84.4*
O=C(c1cc(=O)[nH]c2ccccc12)N1CCN(c2ccc([N+](=O)[O-])cc2)CC1,-7.6,0.7,/,/
CCOc1cc(/C=N/NC(=O)Cc2ccc(C(F)(F)F)cc2[N+](=O)[O-])ccc1O,-13.5,-3.6,34.4,-34.4
COc1ccc(C(=O)NCC(=O)N/N=C/C=C/c2ccccc2)cc1OC,-12.1,1.1,-83.0,83.0*
COc1ccccc1C=NNC(=O)NN=Cc1ccccc1OC,-12.8,2.6,-39.3,39.3
Cc1ccc(NC(=O)CCC(=O)Nc2nnc(C3CCCCC3)s2)cc1,3.9,0.7,4.3,-4.3
COC(=O)C1C(O)=C(C(C)=Nc2cccc3ccccc23)C(=O)CC1(C)C (stereo not drawn),4.3,-0.6,5.5,-5.5
CCCc1nnc(NC(=O)CCN2C(=O)c3ccccc3C2=O)s1,19.5*,1.3,25.2,-25.2
CC(C)CCn1c(Sc2nc3ccccc3o2)nc2c1c(=O)[nH]c(=O)n2C,-1.3,1.3,29.3,-29.3
COc1ccc(COc2cc(-c3cccc(OC)c3)nc3ccc(NC(=O)c4ccc(C)cc4)cc23)cc1,-0.2,-0.1,-71.8,71.8*
O=c1ccc2[n+]([O-])c3ccc(O)cc3oc-2c1,39.7*,-1.1,17.9,-17.9
CCOC(=O)c1c(NC(=O)c2ccn(CC)n2)sc2c1CCCC2,-19.6,1.0,-71.9,71.8*
O=[N+]([O-])c1cccc(/C=N/Nc2nc(N3CCOCC3)nc(N3CCOCC3)n2)c1,-3.6,-1.0,-21.9,21.9
Cc1ccc(OCCOC(=O)CCc2nc3ccccc3c(=O)[nH]2)cc1,-5.7,-0.3,24.3,-24.3
Oc1ccc2ccccc2c1/C=N/Nc1nnc(-c2ncc[nH]2)c2ccccc12,11.3,-0.7,-135.5,135.6*
COc1cc(OC)c(NC(=O)CCNC(=O)Cn2cnc3ccccc3c2=O)cc1Cl,0.4,-1.4,-18.8,18.8
COCCNC(=O)c1cc2c(-c3ccc(Cl)cc3)nn(C)c2s1,-57.2,0.3,-87.5,87.5*
O=C(Nc1nc(-c2ccc(F)cc2)cs1)c1cccc(N2C(=O)CCC2=O)c1,-1.7,0.2,-81.3,81.3*
CC(C)(C)c1ccc(OCc2ccc(C(=O)N/N=C/c3ccc(O)c(O)c3)cc2)cc1,-5.5,0.1,-107.3,107.3*
CCOc1ccc2nc(NC3=NC(c4ccc(OC)cc4)CC(=O)N3)nc(C)c2c1 (stereo not drawn),-56.5,-0.6,-31.6,31.6
Cc1cccc(NC(=O)CCc2ccccc2)c1C,3.0,-0.4,9.8,-9.8
Oc1c(Cl)cc(Cl)cc1C1=NNC(c2ccc(Cl)cc2)C1 (stereo not drawn),2.8,1.0,-83.8,83.8*
O=C1Nc2ccc(Br)cc2/C1=N\N=C\C1=C(N2CCOCC2)C(=C/c2ccccc2)/CC1,-2.3,1.1,-100.0,100.0*
Cn1nc(C(F)(F)F)c2cc(C(=O)Nc3ccc(C(F)(F)F)cc3)sc21,1.1,-0.9,-84.1,84.1*
SMILES,dFosB act,CDK5 p35 inh,SR-BI uptake up,SR-BI DiI inh
COc1ccc(O)c(C(=O)c2coc(=N)c(C(=O)Nc3ccc(SC(F)F)cc3)c2)c1,-12.4,-0.4,-76.0,76.0*
CN(CC(=O)Nc1ccc(Cl)c(C(F)(F)F)c1)C(=O)/C=C/c1ccco1,-13.0,-1.6,23.5,-23.5
COc1ccc(NC(=O)c2ccc(CN3CCN(c4ccccc4)CC3)cc2)cc1OC,-5.5,-0.3,-76.1,76.1*
COc1ccc(CCNC(=O)c2cc(C3CC3)nc3c2cnn3C(C)C)cc1,-11.6,0.0,-6.7,6.7
COc1ccc(-c2oc3ccc(-c4ccc(OC)nc4)cc3c2C#CC2(O)CCCCC2)cc1,-7.6,-3.8,-84.9,84.9*
COC(=O)c1cc(OC)c(OC)cc1NC(=O)c1cccc(OC)c1OC,-6.7,-0.2,-71.6,71.6*
Cc1ccc(S(=O)(=O)N2CCN(C(=O)COC(=O)c3ccc(Cl)nc3)CC2)c(C)c1,31.5*,-1.8,3.0,-3.0
CC1CN(C(=S)SCCN2C(=O)CCC2=O)CC(C)O1 (stereo not drawn),-9.6,1.1,6.3,-6.3

# Bioassay records deposited in PubChem by Broad Institute.
